This is one part of a sample in which hits are shown more often than they occur.
CHOP inh: inhibitors of CHOP promoter induction, primary screen, cell-based, unfolded protein response, luciferase reporter; CHO-K1 CHOP-promoter luciferase, tunicamycin-induced, 15-18 h; inhibition, % at 10 µM; 220,000 tested, 3.8% active; AID 2732, 2010;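 active means compounds that reduced the stress-induced luciferase reporter signal by more than about 70% of percent inhibition, limit read from the data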;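 further: 0% = tunicamycin plus vehicle and 100% = wells without tunicamycin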
CHOP UPR activ: activators of apoptotic CHOP UPR arm, primary screen, cell-based, CHO-CHOP luciferase reporter, luminescence, uHTS. activation, % at 10 µM. 330,000 tested, 0.34% active. UPR activation; percent of tunicamycin response over DMSO baseline;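 active means at 10 µM dose, activation of 40% or more, normalized to positive control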;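 further: 100% = tunicamycin at 10 µg/mL and 0% = DMSO alone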
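Assay system: CHO cells with stable CHOP pathway luciferase reporter; Buffer or medium: F12 plus 10% serum; Times: 16-18 h cell attachment, then 6 h compound exposure, 37 °C; Signal: luciferase luminescence; Read-out basis: percent activation relative to tunicamycin control; Control set: tunicamycin high control, DMSO low control.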
XBP1 UPR activ: activators of adaptive XBP1 UPR arm, primary screen, cell-based, CHO-XBP1 luciferase reporter, luminescence, uHTS. 330,000 tested, 0.33% active. activation, % at 20 µM. IRE1-XBP1 UPR activation; percent of tunicamycin response, DMSO as zero;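 active means versus positive control, 20 µM dose yields 30% or more activation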;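 further: 100% = tunicamycin at 10 µg/mL and 0% = DMSO only wells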
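Material: IRE1-XBP1 luciferase reporter CHO line / Quantity: one thousand reporter cells per well / Buffer or medium: F12 with 10% serum / Compound: 20 µM single concentration, DMSO 1% / Times: 6 h treatment, 37 °C / Detection: Steady-Glo luciferase glow luminescence, 10 min after reagent addition / Benchmarks: tunicamycin high, DMSO low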
H9c2 protect: cardioprotection against H2O2-induced cell death, primary screen, uHTS, H9c2 cells, ATPLite luminescence | H9c2 cardiomyocytes, H2O2 injury protection, 2 h | protection from H2O2 cell death, % at 20 µM | 360,000 tested, 0.63% active;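 active means compounds giving at least 50% protection of heart cells from peroxide-induced death in the single-dose screen, raw or plate-pattern-corrected value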;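 further: 0% = DMSO wells with peroxide and 100% = DMSO wells without peroxide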
iPSC survival up: enhancers of single-cell hiPSC survival, primary screen, ATPlite luminescence; AID 602274, 2012; 100% = ROCK inhibitor wells, 0% = DMSO; 360,000 tested, 0.044% active; survival enhancement, % at 20 µM; in the data active means survival enhancement above about 18%;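 further: cells exposed to compounds for 16 hours before the ATP read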
Starred values were filed as active, the others as inactive; . = no result given.

SMILES	CHOP inh	CHOP UPR activ	XBP1 UPR activ	H9c2 protect	iPSC survival up
Cn1c(=O)c2c(nc(NCc3cccnc3)n2Cc2cccc(C(F)(F)F)c2)n(C)c1=O	28	-1	-2	73*	-4
O=C(NCCC1=CCCCC1)C1CCC(CNc2nc(=S)[nH]c3ccccc23)CC1 (stereo not given)	94*	3	10	8	0
CC(C)NC(=S)N/N=C/c1ccc(C(C)(C)C)cc1	91*	2	1	-12	0
Oc1ccc(Cl)cc1C1=NNC(c2cc(Br)cc3c2OCOC3)C1 (stereo not given)	79*	0	3	3	-2
C=C(C)c1cccc(C(C)(C)NC(=O)Nc2ccc(Cl)cn2)c1	78*	1	-1	-17	4
O=C(Nc1nnc(-c2ccc3c(c2)CCCC3)o1)c1ccccc1Cl	41	-3	2	47	-1
CN(C)/C=C1/N=C(c2ccccc2)OC1=O	0	6	0	-1	0
CCOC(=O)c1cnc2c(C)cccc2c1NCCc1ccc(OC)c(OC)c1	41	-1	-1	-9	-2
O=C(CSc1nccn1-c1ccccc1)Nc1ccc2c(c1)OCO2	-7	1	2	-8	1
CCCOc1cccc(-c2cc(C(=O)N/N=C/c3ccccn3)c3ccccc3n2)c1	.	296*	-2	39	0
O=C(O)c1cc(-c2cccnc2)nc2ccc(Br)cc12	9	-1	3	0	3
COc1cccc2c(Cl)c(CC=C(Cl)Cl)c(C)nc12	87*	3	6	0	0
Cc1ccc(C(C)NC(=O)CSc2ccc(S(=O)(=O)N3CCOCC3)cn2)cc1C (stereo not given)	.	.	.	-7	-3
O[C@H]1CN(CC2CCCCC2)[C@@H](c2ccccc2)C[C@@H]1n1cc(C2CC2)nn1	.	.	.	-11	1
CCOC(=O)c1cc2c(ccn2C)n1CC(=O)N1CCC(Cc2ccccc2)CC1	71*	-2	1	-9	2
COc1ccc(S(=O)(=O)/N=C2/C=CC(=O)C(C)=C2C)cc1	82*	-1	-2	-3	-1
COc1cccc(-c2cnc3c(NC=O)cc(-c4cc(C)c(O)c(C)c4)cn23)c1	.	.	.	67*	-1
CCCn1c(O)c(N=NC(=O)c2ccco2)c2ccccc21	6	3	6	35	-1
CCN1CCc2c(OCC(=O)Nc3ccccc3)cccc2C1=O	.	1	-3	4	0
COc1ccc(S(=O)(=O)NCCSCc2cccc(C)c2)cc1Br	85*	2	-2	-17	0
C/C(=N\N)c1c(-c2ccccc2)c2cc(C)ccc2[nH]c1=O	-1	0	0	16	0
O=C(N/N=C/c1ccccn1)c1ccc(Cl)cc1	.	5	8	0	0
CCOC(=O)c1c(NC(=O)CN2CCCCC2)sc(C)c1C	-6	0	1	-6	3
CC(=O)c1ccc(OCCCC(=O)Nc2nnc(C3CC3)s2)cc1	.	1	-1	1	3
CN(C)c1ccc(/C=N/N=C/c2ccccc2O)cc1	81*	-5	-4	-11	0
SMILES	CHOP inh	CHOP UPR activ	XBP1 UPR activ	H9c2 protect	iPSC survival up
CCc1c(O)nc(SCC(=O)Nc2ccc(OC)cc2)n(C2CCCCC2)c1=O	77*	-1	-1	5	-3
CCOC(=O)C1=C(C)N=C2SC(C)C(=O)N2C1c1cccc(F)c1 (stereo not given)	47	-2	-2	22	-1
CCc1ccc2c(c1)NC(=O)C2(C)Cc1ccccc1OC (stereo not given)	.	.	.	-14	1
O=C1NC(Cc2ccc(O)cc2)c2nc3ccc(Br)cc3c(=O)n2-c2ccc(Cl)cc21 (stereo not given)	.	-2	2	.	.
N#CC(C#N)=C1C=CC=CN1/C(=C\c1ccco1)C(=O)c1ccc(Cl)cc1	111*	.	.	-20	-1
CC(C)(C)OC(=O)C[C@@H]1C/C=C\C[C@H](CC(=O)NCCO)C(=O)N2CCC[C@H]2COC1=O	.	1	6	17	5
CCC(=C(c1ccc(OC)cc1)c1ccc(OC)cc1)c1cn(CC(O)CN(CCO)CCO)c2ccccc12 (stereo not given)	76*	1	-2	-9	1
Nc1nc(N)nc(-c2ccc(Oc3ccccc3)cc2)n1	9	-1	-1	8	-2
CN(C)CCCNC(=O)/C(=C\c1ccc(-c2ccc(Br)cc2)o1)NC(=O)c1ccccc1	81*	2	0	-19	-2
Cc1ccccc1C(=O)Nc1ccccc1N1CCCCC1	88*	-2	4	-3	-2
Cc1nc2cc(OC3(C)CCN(Cc4ccc(OC(F)(F)F)cc4)C3)ccc2s1 (stereo not given)	.	.	.	-19	-2
O=C1OC(c2ccccc2)=CC1=Cc1ccccc1O	.	.	.	7	-4
O=C1N=c2ccccc2=C1c1sc(Nc2cccc(O)c2)nc1O	.	6	2	54*	0
O=C(NC(c1ccccc1)c1ccsc1)C1CCN(Cc2ccc(Oc3ccccc3)cc2)CC1 (stereo not given)	.	.	.	-2	1
CC(C)=C[C@H]1C[C@H](C)[C@H]2CC[C@H](C)c3c(O)c(O[C@H]4OC[C@H](O)[C@@H](O)[C@@H]4O)c(C)c1c32	.	.	.	-4	0
COC(=O)c1cc(N2C(=O)C3C(C2=O)C2(C)C=CC3(C)O2)ccc1Cl (stereo not given)	75*	-1	-3	.	.
CCCCCCN1CCN(C2CN(Cc3cn(Cc4cccc(C(F)(F)F)c4)nn3)S(=O)(=O)C2)CC1 (stereo not given)	.	.	.	.	0
COc1cc(OC)cc(-c2oc(=O)c3cc(OC)c(OC)cc3c2C#CCCO)c1	.	11	-2	24	12
Cc1nn(S(=O)(=O)c2ccccc2)c(C)c1Sc1ccc([N+](=O)[O-])cc1	80*	3	-2	-2	0
COc1ccc(-n2cc(-c3ccccc3)c3c(N4CC(C)OC(C)C4)ncnc32)cc1 (stereo not given)	73*	1	3	29	0
O=C(Cn1cncc1-c1ccc([N+](=O)[O-])cc1)Nc1cccc2ccccc12	92*	.	.	-9	0
O=C(Nc1nc2cc3c(cc2s1)OCCO3)C1=COCCO1	94*	-10	-6	-13	-1
O=C(Nc1cc(S(=O)(=O)N2CCOCC2)ccc1N1CCCCC1)c1cc(-c2ccccn2)nc2ccccc12	-54	2	21	64*	1
Cc1sc2nc(CC(=O)N3CCCC3)[nH]c(=O)c2c1C	24	0	-1	20	1
Cc1ccc(S(=O)(=O)N2C[C@H]3C(=O)C[C@@H](c4ccccc4)N(S(=O)(=O)c4ccc(Br)cc4)[C@H]3C[C@H]2c2ccccc2)cc1	.	.	.	-1	-2
O=C(NNC(=O)c1ccncc1)Nc1ccc(N=Nc2ccccc2)cc1	.	.	.	4	-1
